Data from ChEMBL document CHEMBL3097988, “Synthesis and characterization of new N-(4-(4-chloro-1H-imidazol-1-yl)-3-methoxyphenyl)amide/sulfonamide derivatives as possible antimicrobial and antitubercular agents” (2014).
Values after ≈ are worked out from the molar mass of the structure shown.

Key:
Type in all cases: functional
[1] = test system: Mycobacterium tuberculosis; assay: Antimicrobial activity against Mycobacterium tuberculosis H37Rv ATCC 27294 at 1 to 100 ug/ml after 7 days by resazurin assay
Summary of the method: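 Preliminary screen at three concentrations (1, 10 and 100) by resazurin microtitre assay. Cultures were grown in Middlebrook 7H9 with 10% OADC, and compounds came from 2 mg/mL DMF stocks with DMF controls. Plates were incubated 7 days at 37 °C, and resazurin colour was read after 1 h. Inhibition was scored as no blue-to-pink change.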

[2] = test system: Mycobacterium tuberculosis; assay: Antimicrobial activity against Mycobacterium tuberculosis H37Rv ATCC 27294 after 7 days by resazurin assay; settings: H37Rv ATCC 27294, 168 h
Summary of the method: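 Resazurin microtitre assay. Cultures were grown in Middlebrook 7H9 with 10% OADC and added to fresh medium in 96-well plates. Test compounds came from 2 mg/mL DMF stocks, with DMF-only controls. Plates were incubated 7 days at 37 °C, then resazurin was added and read after 1 h at 37 °C. MIC was the lowest concentration preventing the blue-to-pink change.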

[3] = test system: Rhizopus; assay: Antimicrobial activity against Rhizopus sp. after 3 to 4 days by serial plate dilution method
Summary of the method: (§1)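 Fungal MIC by serial plate dilution. Sabouraud agar (peptone, D-glucose, agar; pH 5.7) plates seeded with saline spore suspension, dried 1 h at 37 °C. Wells punched and filled with compound in DMSO; DMSO-only control. Triplicate plates held 3–4 days at 37 °C; inhibition zone diameter measured. Amphotericin B positive control. Tested range […] per mL.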

[4] = test system: Aspergillus flavus; assay: Antimicrobial activity against Aspergillus flavus after 3 to 4 days by serial plate dilution method; summary of the method: as §1
[5] = test system: Candida albicans; assay: Antimicrobial activity against Candida albicans after 3 to 4 days by serial plate dilution method; summary of the method: as §1
[6] = test system: Klebsiella pneumoniae; assay: Antimicrobial activity against Klebsiella pneumoniae ATCC 13883 after 16 to 18 hrs by serial plate dilution method
Summary of the method: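 Bacterial MIC by serial dilution in Mueller-Hinton broth adjusted to pH 5.0 with phosphate buffer. Tubes inoculated with standardized bacterial suspension, incubated 16–18 h at 37 °C. MIC read as lowest concentration with no visible growth. Range […] per mL. DMSO as negative control, ciprofloxacin as positive control.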

[7] = test system: Escherichia coli; assay: Antimicrobial activity against Escherichia coli ATCC 25922 after 16 to 18 hrs by […]
[8] = test system: Staphylococcus aureus; assay: Antimicrobial activity against Staphylococcus aureus ATCC 25923 after 16 to 18 hrs by […]
[9] = test system: Mycolicibacterium fortuitum; assay: Antimicrobial activity against Mycobacterium fortuitum ATCC 19542 after 7 days by resazurin assay; settings: ATCC 19542, 168 h
[10] = test system: Mycolicibacterium smegmatis; assay: Antimicrobial activity against Mycobacterium smegmatis (MC2) ATCC 19420 after 7 days by resazurin assay; settings: (MC2) ATCC 19420, 168 h

Row | SMILES | inhibition (INH) [1] [%] | MIC [2] [µg/mL] | MIC [3] [µg/mL] | MIC [4] [µg/mL] | MIC [5] [µg/mL] | MIC [6] [µg/mL] | MIC [7] [µg/mL] | MIC [8] [µg/mL] | MIC [9] [µg/mL] | MIC [10] [µg/mL]
1 | COc1cc(NS(=O)(=O)C2(c3ccc(Cl)cc3)CC2)ccc1-n1cnc(Cl)c1 | 90 | 1.25 (≈ 2.85 µM) | 128 (≈ 292 µM) | 64 (≈ 146 µM) | 128 (≈ 292 µM) | 128 (≈ 292 µM) | 64 (≈ 146 µM) | 128 (≈ 292 µM) | 10 (≈ 22.8 µM) | 
2 | COc1cc(NS(=O)(=O)c2ccccc2)ccc1-n1cnc(Cl)c1 | <90 | 5 (≈ 13.7 µM) | 64 (≈ 176 µM) | 128 (≈ 352 µM) | 128 (≈ 352 µM) | 128 (≈ 352 µM) | 64 (≈ 176 µM) | 8 (≈ 22 µM) |  | 10 (≈ 27.5 µM)
3 | COc1ccc(S(=O)(=O)Nc2ccc(-n3cnc(Cl)c3)c(OC)c2)cc1OC | 90 | 1.25 (≈ 2.95 µM) | 128 (≈ 302 µM) | 256 (≈ 604 µM) | 128 (≈ 302 µM) | 256 (≈ 604 µM) | 128 (≈ 302 µM) | 256 (≈ 604 µM) | 1.25 (≈ 2.95 µM) | 1.25 (≈ 2.95 µM)
4 | COc1cc(NS(=O)(=O)c2ccc([N+](=O)[O-])cc2)ccc1-n1cnc(Cl)c1 | 90 | 0.625 (≈ 1.53 µM) | 64 (≈ 157 µM) | 128 (≈ 313 µM) | 256 (≈ 626 µM) | 64 (≈ 157 µM) | 128 (≈ 313 µM) | 128 (≈ 313 µM) | 1.25 (≈ 3.06 µM) | 10 (≈ 24.5 µM)
5 | COc1cc(NS(=O)(=O)c2cccc(C(C)C#N)c2)ccc1-n1cnc(Cl)c1 (configuration not stated) | <90 | 2.5 (≈ 6 µM) | 256 (≈ 614 µM) | 128 (≈ 307 µM) | 64 (≈ 154 µM) | 64 (≈ 154 µM) | 128 (≈ 307 µM) | 64 (≈ 154 µM) |  | 2.5 (≈ 6 µM)
6 | COc1cc(NC(=O)c2ccccc2)ccc1-n1cnc(Cl)c1 | <90 | 5 (≈ 15.3 µM) | 128 (≈ 391 µM) | 256 (≈ 781 µM) | 256 (≈ 781 µM) | 128 (≈ 391 µM) | 256 (≈ 781 µM) | 128 (≈ 391 µM) |  | 10 (≈ 30.5 µM)
7 | COc1ccc(C(=O)Nc2ccc(-n3cnc(Cl)c3)c(OC)c2)cc1OC | 0 |  | 256 (≈ 660 µM) | 128 (≈ 330 µM) | > 256 | 256 (≈ 660 µM) | 256 (≈ 660 µM) | > 256 |  | 
8 | COc1cc(NC(=O)c2ccc([N+](=O)[O-])cc2)ccc1-n1cnc(Cl)c1 | <90 | 1.25 (≈ 3.35 µM) | 256 (≈ 687 µM) | > 256 | > 256 | > 256 | > 256 | 256 (≈ 687 µM) | 1.25 (≈ 3.35 µM) | 2.5 (≈ 6.71 µM)
9 | COc1cc(NC(=O)c2cccc(C(C)C#N)c2)ccc1-n1cnc(Cl)c1 (configuration not stated) | 90 | 2.5 (≈ 6.56 µM) | 128 (≈ 336 µM) | 256 (≈ 672 µM) | 128 (≈ 336 µM) | 128 (≈ 336 µM) | > 256 | 256 (≈ 672 µM) | 10 (≈ 26.3 µM) | 
10 | COc1cc(NS(=O)(=O)c2ccc(Cl)cc2Cl)ccc1-n1cnc(Cl)c1 | <90 | 5 (≈ 11.6 µM) | 128 (≈ 296 µM) | 64 (≈ 148 µM) | 128 (≈ 296 µM) | 64 (≈ 148 µM) | 4 (≈ 9.24 µM) | 8 (≈ 18.5 µM) |  | 
11 | COc1cc(NS(=O)(=O)c2ccco2)ccc1-n1cnc(Cl)c1 | <90 | 5 (≈ 14.1 µM) | 256 (≈ 724 µM) | 64 (≈ 181 µM) | 128 (≈ 362 µM) | > 256 | 64 (≈ 181 µM) | 128 (≈ 362 µM) |  | 10 (≈ 28.3 µM)
12 | COc1cc(NS(=O)(=O)c2cccc([N+](=O)[O-])c2Cl)ccc1-n1cnc(Cl)c1 | <90 | 2.5 (≈ 5.64 µM) | 256 (≈ 578 µM) | 128 (≈ 289 µM) | 64 (≈ 144 µM) | 32 (≈ 72.2 µM) | 128 (≈ 289 µM) | 8 (≈ 18 µM) |  | 2.5 (≈ 5.64 µM)
13 | COc1cc(F)c(S(=O)(=O)Nc2ccc(-n3cnc(Cl)c3)c(OC)c2)c(C(F)(F)F)c1 | <90 | 5 (≈ 10.4 µM) | 256 (≈ 534 µM) | 128 (≈ 267 µM) | 128 (≈ 267 µM) | 32 (≈ 66.7 µM) | 128 (≈ 267 µM) | 64 (≈ 133 µM) |  | 10 (≈ 20.8 µM)
14 | COc1cc(NS(=O)(=O)c2cccs2)ccc1-n1cnc(Cl)c1 | 90 | 1.25 (≈ 3.38 µM) | 128 (≈ 346 µM) | 256 (≈ 692 µM) | 64 (≈ 173 µM) | 256 (≈ 692 µM) | 64 (≈ 173 µM) | 128 (≈ 346 µM) | 1.25 (≈ 3.38 µM) | 1.25 (≈ 3.38 µM)
